The list is not random: actives were taken first. Their share in the collection is about 1.6%.
TPT1 inhibitor – C. albicans TPT1 enzyme inhibition; recombinant caTPT1, FP RNA substrate dephosphorylation; inhibition, % at 5 µM; 0.81% of 300,000 active; AID 1962;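 active means inhibition above the mean of all tested compounds plus 3 SD, set per screening campaign, cut at about 24% in these data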
CSN inh – inhibitors of human CSN-mediated cullin deneddylation. 0.38% of 360,000 active. inhibition, % at 12.5 µM. Q92905. Purified CSN, SCF-Nedd8-OG deneddylation, fluorescence polarization;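 active means pattern-corrected inhibition above about 35%, with an unprinted fluorescence ratio check between 0.5 and 1.5, limit read from the data, passing the limit was not always enough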
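Test system: purified human Csn5 enzyme expressed in HEK293T cells. Amount: 0.24 nM enzyme. Reagent: SCFSkp2-Nedd8OG substrate at 10 nM final. Schedule: 90 min incubation of compound, enzyme and substrate at room temperature. Detection: fluorescence polarization. Read-out: % inhibition of substrate cleavage by Csn5.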
PKA-R1A act – activators of PKA-R1A complex | P00514+P68181 | PKA-R1A dissociation, Cy5-IP20 fluorescence polarization; scaled: DMSO 0%, 113 µM cGMP 100% | activation, % at 11.4 µM | 0.083% of 340,000 active | AID 504707;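 active means percent activation above the mean of all tested compounds plus 3 SD, cut at about 19% in these data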;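 further: higher means more PKAc released from R1A so a rise in polarization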
PKA-R2B activ – activators of human PKA-R2B complex; P22694+P31323; PKA-R2B holoenzyme dissociation, Cy5-IP20 fluorescence polarization; R2B truncated from residue 108, S112A mutant; 0% DMSO only, 100% 113 µM cGMP; activation, % at 11.4 µM; 0.079% of 340,000 active; AID 504700;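 active means activation above a cutoff set at the mean over all compounds plus 3 SD, cut at about 18% in these data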;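 further: higher means more holoenzyme dissociation and a rise in polarization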
HNF4A DNA FP – change in binding of human HNF4 alpha to DNA; P41235; AID 1224865; 0.3% of 360,000 active; HNF4a-FITC DNA binding, fluorescence polarization, 1 h; activity change, % at 10 µM; in the data active means activity change above about 30%, passing the limit was not always enough
Rpn11 block – blocks the human proteasome subunit Rpn11; O00487; human 26S proteasome, Ub4-pepOG fluorescence polarization; 20S core pre-blocked with epoxomicin; calls only at 20 µM; 0.59% of 360,000 active; AID 588493;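 active means inhibition at 20 µM, scaled to each plate's controls, above about 33%, limit read from the data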
Rpn11 confirm – confirmation of human proteasome Rpn11 inhibitors; shares compounds with Rpn11 block; inhibition, % at 20 µM; 29% of 1,900 active; purified human 26S proteasome, Ub4-pepOG fluorescence polarization; proteasome pretreated with epoxomicin
MMP-2 counter-1 – blocks human MMP-2, flagging nonselective RPN11 hits | recombinant MMP-2, FRET peptide cleavage fluorescence | AID 602330 | inhibition, % at 20 µM | shares compounds with Rpn11 block | 4% of 1,900 active;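 further: human MMP-2 activated beforehand with APMA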
Thrombin FP – thrombin (bovine) inhibition counter-screen; shares compounds with Rpn11 block; bovine thrombin cleavage of Ub4-pepOG, fluorescence polarization; inhibition, % at 20 µM; 13% of 1,900 active;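 active means mean inhibition at least 40% at 20 µM, or signal 3 deviations below plate average, so some actives read negative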
Target sequence (P00735 whole entry, looked up): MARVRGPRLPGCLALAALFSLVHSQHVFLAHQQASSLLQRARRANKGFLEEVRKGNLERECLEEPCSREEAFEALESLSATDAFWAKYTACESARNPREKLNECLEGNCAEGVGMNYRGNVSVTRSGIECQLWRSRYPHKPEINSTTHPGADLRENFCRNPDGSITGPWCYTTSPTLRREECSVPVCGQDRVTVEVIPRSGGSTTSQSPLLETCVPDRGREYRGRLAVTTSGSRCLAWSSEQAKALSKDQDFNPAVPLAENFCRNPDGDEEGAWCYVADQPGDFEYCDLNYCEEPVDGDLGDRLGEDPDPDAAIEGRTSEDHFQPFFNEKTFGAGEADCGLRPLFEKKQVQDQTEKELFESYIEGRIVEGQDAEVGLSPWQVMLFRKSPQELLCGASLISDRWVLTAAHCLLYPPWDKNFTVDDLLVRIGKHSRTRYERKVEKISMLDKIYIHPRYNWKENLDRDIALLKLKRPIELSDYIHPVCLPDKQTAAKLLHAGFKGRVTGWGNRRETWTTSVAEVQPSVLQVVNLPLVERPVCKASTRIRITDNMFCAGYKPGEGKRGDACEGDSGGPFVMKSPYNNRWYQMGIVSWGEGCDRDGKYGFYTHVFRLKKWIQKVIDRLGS
CSN5 deneddyl – validation of inhibitors of human CSN-mediated cullin deneddylation; shares compounds with CSN inh; Csn5 deneddylation of SCF-Nedd8OG, fluorescence polarization, 90 min; inhibition, % at 16.6 µM; 62% of 540 active; AID 720654; in the data active means inhibition above about 50%
MMP-2 counter-2 – counter-screen for CSN deneddylation inhibitors: human MMP-2 inhibition | shares compounds with CSN inh | inhibition, % at 16.6 µM | recombinant MMP-2, FRET substrate fluorescence, 60 min | 33% of 540 active;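 active means corrected plate-normalized z-score of 5 or more, or -5 or less, or inhibition of 15% or more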
Thrombin counter – thrombin (bovine) inhibition, counter-screen for CSN hits; shares compounds with CSN inh; bovine thrombin cleavage of Ub4-pepOG, fluorescence polarization; inhibition, % at 16.6 µM; 49% of 540 active; AID 720656;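 active means inhibition at or above a set limit, with a fluorescence interference ratio between 0.5 and a set maximum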
HNF4A confirm – change in binding of human HNF4 alpha to DNA, retest. activity change, % at 12.5 µM. shares compounds with HNF4A DNA FP. HNF4A-FITC DNA binding, fluorescence polarization, 1 h. 99% of 210 active; call rule not given here
Hits are given with their value; n = inactive; x = no result shown; + = active, no number; ! = repeats disagree. Unless noted, no stated cut-off is given here; in the data, active means inhibition above about 40%; inactive means the rest.

SMILES	TPT1 inhibitor	CSN inh	PKA-R1A act	PKA-R2B activ	HNF4A DNA FP	Rpn11 block	Rpn11 confirm	MMP-2 counter-1	Thrombin FP	others
C=CCn1c(O)c(/C(CC)=N/NC(=S)Nc2ccccc2)c(=O)[nH]c1=O	n	n	n	n	n	n	x	x	x
CCc1ccccc1N1C(=O)NC(=O)/C(=C\c2cc(C)n(C)c2C)C1=O	n	n	n	n	n	n	x	x	x
O=C(N/N=C/c1c(O)n(C2CCCCC2)c(=S)[nH]c1=O)c1ccccc1O	n	n	n	n	n	+	53	n	n
O=C1NC(=O)N(Cc2ccco2)C(=O)/C1=C/c1cccn1CCOc1ccccc1Cl	n	n	n	n	n	n	x	x	x
O=c1[nH]c(=S)n(Cc2ccc(F)cc2)c(O)c1C=NCCCn1ccnc1	n	n	n	n	n	n	x	x	x
NS(=O)(=O)c1ccc(-c2ccc(C=C3C(=O)NC(=O)NC3=O)o2)cc1	n	n	n	n	n	n	x	x	x
O=c1c2ccccc2nc(/C=C/c2ccc(O)cc2)n1-c1ccccc1O	n	n	n	n	n	+	n	n	n
CC(C)c1ccc(-n2c(O)c(/C=N/NC(=O)c3ccncc3)c(=O)[nH]c2=O)cc1	n	n	n	n	n	n	x	x	x
COc1ccc(N2C(=O)/C(=C/c3ccc(OC)c(OC)c3)C(=O)NC2=S)cc1	x	n	n	n	n	+	n	n	n
CC(C)CCNC(=O)c1cc(C(=O)c2cc(Br)ccc2O)cn(CCC(C)C)c1=O	n	n	n	n	n	+	n	n	n
O=C(N/N=C/c1c(O)n(CCc2ccccc2)c(=O)[nH]c1=O)c1ccccc1	n	n	x	x	n	+	n	n	n
O=C1NC(=O)C(=Cc2coc3ccccc3c2=O)C(=O)N1	n	n	n	n	n	n	x	x	x
O=C1Nc2ccccc2Oc2ccccc21	x	n	n	n	n	n	x	x	x
Cn1cccc1/C=C1/C(=O)NC(=O)N(Cc2ccccc2)C1=O	n	n	n	n	n	n	x	x	x
COc1ccc(/C=C/C(=O)c2c(O)n(CCC3=CCCCC3)c(=O)[nH]c2=O)cc1OC	n	n	n	n	n	+	active	n	active
O=c1[nH]c(=S)n(C2CC2)c(O)c1/C=N/Nc1ccccc1	n	n	n	n	n	n	x	x	x
O=c1[nH]c(CN2CC=C(c3ccccc3)CC2)nc2cc(C(F)(F)F)ccc12	n	n	n	n	n	+	n	n	n
Cn1cccc1/C=C1/C(=O)NC(=O)N(Cc2ccc(F)cc2)C1=O	n	n	n	n	n	n	x	x	x
O=c1[nH]c(=S)n(Cc2ccc(F)cc2)c(O)c1/C=N/N1CCCCCC1	n	n	n	n	n	+	n	n	n
Cc1cccc(C)c1OP(N)(=O)Oc1c(C)cccc1C	n	n	n	n	n	n	x	x	x
C=CCn1c(O)c(C(C)=NCCC2=CCCCC2)c(=O)[nH]c1=O	n	n	n	n	n	n	x	x	x
O=c1c2ccccc2nc(-c2ccco2)n1-c1nccs1	n	n	n	n	n	+	n	n	n
CCC(C)C12CN3CCN(CC(C)(C3)C1O)C2 (stereo unspecified)	n	n	n	n	n	n	x	x	x
Cn1cccc1/C=C1/C(=O)NC(=S)N(Cc2ccc(F)cc2)C1=O	n	n	n	n	n	n	x	x	x
O=c1[nH]c(=S)[nH]c(O)c1N=Nc1ccc2c(c1)OCO2	n	n	n	n	42	+	n	n	n	HNF4A confirm=46
SMILES	TPT1 inhibitor	CSN inh	PKA-R1A act	PKA-R2B activ	HNF4A DNA FP	Rpn11 block	Rpn11 confirm	MMP-2 counter-1	Thrombin FP	others
CC(C)c1ccc(-n2c(O)c(/C=N/NC(=O)c3ccccc3O)c(=O)[nH]c2=S)cc1	n	n	n	n	n	+	53	n	n
O=C(N/N=C/c1c(O)n(C2CCCCC2)c(=S)[nH]c1=O)c1ccccc1	n	n	n	n	n	+	50	n	n
CNC(=O)Oc1ccc2c(c1)C(=O)c1ccccc1CO2	n	n	n	n	n	+	n	n	n
O=c1[nH]c(O)c(N=Nc2ccc3c(c2)OCCO3)c(=O)[nH]1	n	n	n	n	n	+	n	n	n
COc1ccc(CCn2c(O)c(C=Nc3ccc(NC(C)=O)cc3)c(=O)[nH]c2=O)cc1OC	n	38	x	x	n	+	n	n	n
CC(C)(C)n1nnnc1C(c1cccc2ccccc12)N1CCC2(CC1)C(=O)NCN2c1ccccc1 (stereo unspecified)	x	n	x	x	n	n	x	x	x
COc1ccc(N2C(=O)/C(=C/c3ccc(C)o3)C(=O)NC2=S)c(OC)c1	n	n	n	n	n	+	n	n	40
Nc1ccccc1Cl	x	n	n	n	n	n	x	x	x
CCN(CC)P(=O)(NC(=O)C(Cl)(Cl)Cl)N(CC)CC.[Cl-].[Cl-].[Cl-].[Nd+3]	n	104!	n	n	53!	+	n	n	n
COc1ccc2[nH]c(C)c(CCNCc3cc(OC)c4c(c3)OCO4)c2c1	x	n	n	n	n	n	x	x	x
CC1CN1P(=O)(Oc1ccccc1)N1CC1C (stereo unspecified)	x	n	n	n	n	n	x	x	x
O=c1[nH]c(=S)n(Cc2ccc(F)cc2)c(O)c1C=NCc1ccc2c(c1)OCO2	n	n	n	n	n	+	n	n	n
CCCCN1C(=O)/C(=C/C=C/c2ccco2)C(=O)NC1=S	x	89	n	n	38	+	155	47	143	CSN5 deneddyl=n;MMP-2 counter-2=n;Thrombin counter=67
COC(=O)c1ccccc1NC(=O)N1C[C@@H]2C[C@@H](C1)c1cccc(=O)n1C2	n	n	n	n	n	n	x	x	x
